The source made the active and inactive calls. No cut-off for these calls is given here.
Legend:
Assay type in all cases: cell-based
3T3-L1 = assay: Cytotoxicity against mouse 3T3L1 cells at 20 uM after 24 hrs; conditions: 3t3-l1, 24 h
Procedure, shortened: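 3T3-L1 cells exposed to compounds at 5-100 uM for 24 h. Viability was assessed under Mosmann's conditions.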

[1] = target: 5'-AMP-activated protein kinase catalytic subunit alpha-2 (Mus musculus) (UniProt Q8BRK8); assay: Inhibition of AMPK-mediated adipocyte differentiation in mouse 3T3L1 cells; conditions: 3T3-L1
Procedure, shortened: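 Compound (0, 5, 10 or 20 uM) co-applied with MDI differentiation medium on day 0 for 48 h. Differentiation ended at day 6 and lipid droplets were stained with Oil red O. Triplicate runs, means ± S.D.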

[2] = target: 5'-AMP-activated protein kinase catalytic subunit alpha-2 (Mus musculus) (UniProt Q8BRK8); assay: Induction of AMPK phosphorylation in mouse 3T3L1 cells at 10 uM by Western blotting; conditions: 3T3-L1
Procedure, shortened: (§1)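 Mouse 3T3-L1 cells exposed to test compound at 10 uM. Phosphorylated AMPK and its downstream target ACC were detected by western blot. Experiments were run in triplicate, with data given as means ± S.D. Groups were compared by one-way ANOVA with the Newman-Keuls test, significance p < 0.05.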

[3] = target: 5'-AMP-activated protein kinase catalytic subunit alpha-2 (Mus musculus) (UniProt Q8BRK8); assay: Induction of AMPK-mediated ACC phosphorylation in mouse 3T3L1 cells at 10 uM by Western blotting; conditions: 3T3-L1; procedure, shortened: as §1
[4] = target: 5'-AMP-activated protein kinase catalytic subunit alpha-2 (Mus musculus) (UniProt Q8BRK8); assay: Inhibition of AMPK in mouse 3T3L1 cells assessed as inhibition of C/EBPalpha gene expression by RT-PCR; conditions: 3T3-L1
Procedure, shortened: (§2)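 MDI-induced differentiating 3T3-L1 cells were given 0, 5, 10 or 20 uM. Per the legend, cells were treated for 6 h. RNA was extracted with Trizol and RT-PCR run with specific primers for the adipogenic markers. Triplicate runs; one-way ANOVA with Newman-Keuls test.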

[5] = target: 5'-AMP-activated protein kinase catalytic subunit alpha-2 (Mus musculus) (UniProt Q8BRK8); assay: Inhibition of AMPK in mouse 3T3L1 cells assessed as inhibition of C/EBPalpha level by Western blotting; conditions: 3T3-L1
Procedure, shortened: (§3)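 Western blot of lysates from 3T3-L1 cells undergoing MDI-induced differentiation. Cells received 0, 5, 10 or 20 uM from day 0. Probed for FAS, SREBP-1c, C/EBPa and PPARgamma. Triplicate runs; one-way ANOVA with Newman-Keuls test.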

[6] = target: 5'-AMP-activated protein kinase catalytic subunit alpha-2 (Mus musculus) (UniProt Q8BRK8); assay: Inhibition of AMPK in mouse 3T3L1 cells assessed as inhibition of FAS level by Western blotting; conditions: 3T3-L1; procedure, shortened: as §3
[7] = target: 5'-AMP-activated protein kinase catalytic subunit alpha-2 (Mus musculus) (UniProt Q8BRK8); assay: Inhibition of AMPK in mouse 3T3L1 cells assessed as inhibition of PPARgamma gene expression by RT-PCR; conditions: 3T3-L1; procedure, shortened: as §2
[8] = target: 5'-AMP-activated protein kinase catalytic subunit alpha-2 (Mus musculus) (UniProt Q8BRK8); assay: Inhibition of AMPK-mediated glucose uptake in mouse 3T3L1 cells; conditions: 3T3-L1
Procedure, shortened: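 Differentiated 3T3-L1 adipocytes incubated 1 h with 5, 10 or 20 uM, with 200 nM insulin as reference. 2-Deoxy-D-[3H]-glucose uptake was then measured. For AMPK dependence, 10 uM was tested with or without compound C (10 uM). Triplicate runs, means ± S.D., p<0.05.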

[9] = target: 5'-AMP-activated protein kinase catalytic subunit alpha-2 (Mus musculus) (UniProt Q8BRK8); assay: Inhibition of AMPK in mouse 3T3L1 cells assessed as inhibition of PPARgamma level by Western blotting; conditions: 3T3-L1; procedure, shortened: as §3
[10] = target: 5'-AMP-activated protein kinase catalytic subunit alpha-2 (Mus musculus) (UniProt Q8BRK8); assay: Inhibition of AMPK in mouse 3T3L1 cells assessed as inhibition of SREBP1c level by Western blotting; conditions: 3T3-L1; procedure, shortened: as §3
[11] = target: 5'-AMP-activated protein kinase catalytic subunit alpha-2 (Mus musculus) (UniProt Q8BRK8); assay: Inhibition of AMPK in mouse 3T3L1 cells assessed as inhibition of FAS gene expression by RT-PCR; conditions: 3T3-L1; procedure, shortened: as §2

5'-AMP-activated protein kinase catalytic subunit alpha-2 (Mus musculus), sequence (Q8BRK8 whole entry): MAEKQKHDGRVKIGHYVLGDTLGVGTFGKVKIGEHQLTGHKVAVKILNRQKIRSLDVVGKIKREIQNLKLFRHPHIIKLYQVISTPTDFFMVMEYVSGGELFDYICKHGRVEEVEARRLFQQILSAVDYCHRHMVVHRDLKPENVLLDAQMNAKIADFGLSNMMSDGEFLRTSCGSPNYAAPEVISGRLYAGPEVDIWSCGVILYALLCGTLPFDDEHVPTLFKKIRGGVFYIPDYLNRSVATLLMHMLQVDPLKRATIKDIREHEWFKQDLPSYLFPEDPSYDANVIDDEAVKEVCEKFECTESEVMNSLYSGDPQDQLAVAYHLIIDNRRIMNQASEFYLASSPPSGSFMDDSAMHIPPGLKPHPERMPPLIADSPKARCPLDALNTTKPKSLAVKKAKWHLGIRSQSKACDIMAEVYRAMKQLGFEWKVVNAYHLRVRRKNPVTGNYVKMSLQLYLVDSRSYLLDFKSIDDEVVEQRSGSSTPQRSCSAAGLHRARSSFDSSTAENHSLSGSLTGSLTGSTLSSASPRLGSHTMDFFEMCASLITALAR

Compound: O=c1c(O)c(-c2ccc(O)c(O)c2)oc2cc(O)cc(O[C@@H]3O[C@H](CO)[C@@H](O)[C@H](O)[C@H]3O)c12
- Activity (3T3-L1): Non-toxic
- Activity [1]: Active

Compound: COc1cc(-c2oc3cc(O)cc(O)c3c(=O)c2O[C@@H]2O[C@H](CO[C@@H]3O[C@@H](C)[C@H](O)[C@@H](O)[C@H]3O)[C@@H](O)[C@H](O)[C@H]2O)ccc1O [NARCISSIN]
- Activity (3T3-L1): Non-toxic
- Activity [1]: Active

Compound: O=c1c(O)c(-c2ccc(O)cc2)oc2cc(O)cc(O)c12 [KAEMPFEROL]
- Activity (3T3-L1): Non-toxic
- Activity [1]: Active

Compound: O=c1c(O)c(-c2ccc(O)c(O)c2)oc2cc(O)cc(O)c12 [QUERCETIN]
- Activity (3T3-L1): Non-toxic
- Activity [1]: Active
- Activity [2]: Active
- Activity [3]: Active

Compound: C[C@@H]1O[C@@H](OC[C@H]2O[C@@H](Oc3c(-c4ccc(O)c(O)c4)oc4cc(O)cc(O)c4c3=O)[C@H](O)[C@@H](O)[C@@H]2O)[C@H](O)[C@H](O)[C@H]1O [RUTIN]
- Activity (3T3-L1): Non-toxic
- Activity [1]: Active

Compound: O=c1c(O[C@@H]2O[C@H](CO)[C@@H](O)[C@H](O)[C@H]2O)c(-c2ccc(O)c(O)c2)oc2cc(O)cc(O)c12 [ISOQUERCETIN]
- Activity (3T3-L1): Non-toxic
- Activity [1]: Active

Compound: O=c1c(O[C@@H]2O[C@H](CO)[C@@H](O)[C@H](O)[C@H]2O)c(-c2ccc(O)cc2)oc2cc(O)cc(O)c12 [ASTRAGALIN]
- Activity (3T3-L1): Non-toxic
- Activity [1]: Active

Compound: C[C@@H]1O[C@@H](OC[C@H]2O[C@@H](Oc3c(-c4ccc(O)c(O)c4)oc4cc(O)cc(O)c4c3=O)[C@H](O)[C@@H](O)[C@@H]2O)[C@H](O)[C@H](O[C@@H]2OC[C@@H](O)[C@H](O)[C@H]2O)[C@H]1O
- Activity (3T3-L1): Non-toxic
- Activity [1]: Active

Compound: C[C@@H]1O[C@@H](OC[C@H]2O[C@@H](Oc3c(-c4ccc(O)c(O)c4)oc4cc(O)cc(O)c4c3=O)[C@H](O)[C@@H](O)[C@@H]2O)[C@H](O)[C@H](O[C@@H]2O[C@H](CO)[C@@H](O)[C@H](O)[C@H]2O)[C@H]1O
- Activity [4]: Active
- Activity [5]: Dose-dependent effect
- Activity [6]: Dose-dependent effect
- Activity [7]: Active
- Activity [8]: Active
- Activity (3T3-L1): Non-toxic
- Activity [1]: Active
- Activity [9]: Dose-dependent effect
- Activity [2]: Active
- Activity [3]: Active
- Activity [10]: Dose-dependent effect
- Activity [11]: Active

Reference: ChEMBL document CHEMBL1255190, “The selected flavonol glycoside derived from Sophorae Flos improves glucose uptake and inhibits adipocyte differentiation via activation AMPK in 3T3-L1 cells” (Bioorg Med Chem Lett, 2010)
